According to ChEMBL document CHEMBL2407075, “Sulphonamido-quinoxalines: search for anticancer agent” (Eur J Med Chem, 2013):

How the values were obtained:
Format in all cases: functional
LOX IMVI = experiment: Growth inhibition of human LOXIMVI cells assessed as cell growth at 10^-4 M after 48 hrs by sulforhodamine B assay; settings: read-out: Activity
BT-549 [1] = experiment: Growth inhibition of human BT549 cells assessed as cell growth at 10^-8 M after 48 hrs by sulforhodamine B assay; settings: BT-549, 48 h, read-out: Activity
Outline: (§1)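 Five-dose NCI-60 run (0.01, 0.1, 1, 10 and 100 µM, as 10-fold dilutions from a DMSO stock made at 400× the top final level). Cells were grown in RPMI 1640 with 5% FBS and 2 mM glutamine and plated for 24 h. They were then exposed for 48 h at 37 °C and 5% CO2. TCA fixation was followed by SRB staining with A515 read-out. Percent growth was taken relative to time-zero and control plates.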

OVCAR-4 = experiment: Growth inhibition of human OVCAR4 cells assessed as cell growth at 10^-7 M after 48 hrs by sulforhodamine B assay; settings: OVCAR-4, 48 h, read-out: Activity
SK-MEL-28 = experiment: Growth inhibition of human SK-MEL-28 cells assessed as cell growth at 10^-4 M after 48 hrs by sulforhodamine B assay; settings: SK-MEL-28, 48 h, read-out: Activity
OVCAR-3 = experiment: Growth inhibition of human OVCAR3 cells assessed as cell growth at 10^-4 M after 48 hrs by sulforhodamine B assay; settings: OVCAR-3, 48 h, read-out: Activity
A498 = experiment: Growth inhibition of human A498 cells after 48 hrs by sulforhodamine B assay; settings: A498, 48 h; for CC50: read-out: LC50 (the source's name)
Outline: (§2)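 Adherent cells in RPMI 1640 with 5% FBS and 2 mM L-glutamine were plated at 5000–40,000 cells/well and grown 24 h. Five concentrations (0.01–100 µM, DMSO stock) were added for 48 h at 37 °C. Cells were fixed with cold TCA (10% final) and stained with SRB, read at 515 nm. GI50 came from log concentration–growth curves against time-zero and control plates.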

[2] = Growth inhibition of human NCI-ADR-RES cells assessed as cell growth at 10^-8 M after 48 hrs by sulforhodamine B assay; settings: read-out: Activity
MOLT-4 [3] = experiment: Growth inhibition of human MOLT4 cells assessed as cell growth at 10^-8 M after 48 hrs by sulforhodamine B assay; settings: MOLT-4, 48 h, read-out: Activity
HCT-116 = experiment: Growth inhibition of human HCT116 cells after 48 hrs by sulforhodamine B assay; settings: HCT-116, 48 h; for CC50: read-out: LC50 (the source's name)
Outline: (§3)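 Five-dose screen at NCI. Cells in RPMI 1640 with 5% FBS and 2 mM L-glutamine, seeded at 5000–40,000 cells/well and grown 24 h at 37 °C, 5% CO2 before dosing, with time-zero plates TCA-fixed. Drug diluted from DMSO stock to 0.01, 0.1, 1, 10 and 100 µM final, 48 h. Cells fixed with cold TCA (10% final), stained with 0.4% SRB and read at 515 nm. Percent growth from Tz, control and test absorbances; GI50, TGI and LC50 from dose-response curves.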

T47D = experiment: Growth inhibition of human T47D cells assessed as cell growth at 10^-4 M after 48 hrs by sulforhodamine B assay; settings: read-out: Activity
BT-549 [4] = experiment: Growth inhibition of human BT549 cells assessed as cell growth at 10^-5 M after 48 hrs by sulforhodamine B assay; settings: BT-549, 48 h, read-out: Activity; outline: as §1
NCI-H226 = experiment: Growth inhibition of human NCI-H226 cells assessed as cell growth at 10^-5 M after 48 hrs by sulforhodamine B assay; settings: NCI-H226, 48 h, read-out: Activity
SK-OV-3 [5] = experiment: Growth inhibition of human SKOV3 cells assessed as cell growth at 10^-4 M after 48 hrs by sulforhodamine B assay; settings: SK-OV-3, 48 h, read-out: Activity
CAKI-1 = experiment: Growth inhibition of human CAKI-1 cells assessed as cell growth at 10^-6 M after 48 hrs by sulforhodamine B assay; settings: CAKI-1, 48 h, read-out: Activity; outline: as §1
SNB-19 [6] = experiment: Growth inhibition of human SNB19 cells assessed as cell growth at 10^-5 M after 48 hrs by sulforhodamine B assay; settings: SNB-19, 48 h, read-out: Activity
IGROV-1 = experiment: Growth inhibition of human IGROV1 cells after 48 hrs by sulforhodamine B assay; settings: IGROV-1, 48 h; for CC50: read-out: LC50 (the source's name); outline: as §2
RXF 393 = experiment: Growth inhibition of human RXF393 cells assessed as cell growth at 10^-4 M after 48 hrs by sulforhodamine B assay; settings: RXF 393, 48 h, read-out: Activity
HOP-92 = experiment: Growth inhibition of human HOP92 cells assessed as cell growth at 10^-7 M after 48 hrs by sulforhodamine B assay; settings: HOP-92, 48 h, read-out: Activity; outline: as §3
K562 = experiment: Growth inhibition of human K562 cells assessed as cell growth at 10^-7 M after 48 hrs by sulforhodamine B assay; settings: K562, 48 h, read-out: Activity
ACHN = experiment: Growth inhibition of human ACHN cells assessed as cell growth at 10^-6 M after 48 hrs by sulforhodamine B assay; settings: read-out: Activity; outline: as §1
SN12C = experiment: Growth inhibition of human SN12C cells assessed as cell growth at 10^-6 M after 48 hrs by sulforhodamine B assay; settings: read-out: Activity
MOLT-4 [7] = experiment: Growth inhibition of human MOLT4 cells after 48 hrs by sulforhodamine B assay; settings: MOLT-4, 48 h; for CC50: read-out: LC50 (the source's name)
Outline: (§4)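 Leukemia suspension cells in RPMI 1640 with 5% FBS and 2 mM L-glutamine were plated at 5000–40,000 cells/well and grown 24 h. Five concentrations (0.01–100 µM) were given for 48 h at 37 °C. Settled cells were fixed with 80% TCA (16% final) and SRB-stained, read at 515 nm. GI50 came from dose–response curves against time-zero and control plates.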

SK-MEL-5 = experiment: Growth inhibition of human SK-MEL-5 cells assessed as cell growth at 10^-8 M after 48 hrs by sulforhodamine B assay; settings: SK-MEL-5, 48 h, read-out: Activity
SK-OV-3 [8] = experiment: Growth inhibition of human SKOV3 cells assessed as cell growth at 10^-5 M after 48 hrs by sulforhodamine B assay; settings: SK-OV-3, 48 h, read-out: Activity
SF-539 = experiment: Growth inhibition of human SF539 cells assessed as cell growth at 10^-6 M after 48 hrs by sulforhodamine B assay; settings: SF-539, 48 h, read-out: Activity
RPMI-8226 [9] = experiment: Growth inhibition of human RPMI8226 cells assessed as cell growth at 10^-8 M after 48 hrs by sulforhodamine B assay; settings: RPMI-8226, 48 h, read-out: Activity
RPMI-8226 [10] = experiment: Growth inhibition of human RPMI8226 cells after 48 hrs by sulforhodamine B assay; settings: RPMI-8226, 48 h; for CC50: read-out: LC50 (the source's name); outline: as §4
SNB-19 [11] = experiment: Growth inhibition of human SNB19 cells after 48 hrs by sulforhodamine B assay; settings: SNB-19, 48 h; for CC50: read-out: LC50 (the source's name); outline: as §2
Malme-3M = experiment: Growth inhibition of human MALME-3M cells assessed as cell growth at 10^-6 M after 48 hrs by sulforhodamine B assay; settings: read-out: Activity

SMILES	growth at 100 µM (LOX IMVI) [%]	growth at 0.01 µM (BT-549 [1]) [%]	growth at 0.1 µM (OVCAR-4) [%]	growth at 100 µM (SK-MEL-28) [%]	growth at 100 µM (OVCAR-3) [%]	CC50 (A498) [µM]	growth at 0.01 µM [2] [%]	growth at 0.01 µM (MOLT-4 [3]) [%]	TGI (HCT-116) [µM]	CC50 (HCT-116) [µM]	growth at 100 µM (T47D) [%]	growth at 10 µM (BT-549 [4]) [%]	growth at 10 µM (NCI-H226) [%]	growth at 100 µM (SK-OV-3 [5]) [%]	growth at 1 µM (CAKI-1) [%]	growth at 10 µM (SNB-19 [6]) [%]	TGI (IGROV-1) [µM]	CC50 (IGROV-1) [µM]	growth at 100 µM (RXF 393) [%]	growth at 0.1 µM (HOP-92) [%]	other results
O=S(=O)(Nc1ccc(Cl)cc1)c1ccc2nc(-c3ccccc3)c(-c3ccccc3)nc2c1	66	98	90	82	65	> 100	99	97	> 100	> 100	37	-20	-29	65	89	17	> 100	> 100	51	92	growth at 0.1 µM (K562): 98%; growth at 1 µM (ACHN): 96%; growth at 1 µM (SN12C): 93%; CC50 (MOLT-4 [7]): > 100 µM; growth at 0.01 µM (SK-MEL-5): 95%; growth at 10 µM (SK-OV-3 [8]): 14%; growth at 1 µM (SF-539): 101%; growth at 0.01 µM (RPMI-8226 [9]): 103%; GI50 (RPMI-8226 [10]): 1.43 µM; CC50 (RPMI-8226 [10]): > 100 µM; TGI (SNB-19 [11]): > 100 µM; CC50 (SNB-19 [11]): > 100 µM; growth at 1 µM (Malme-3M): 103%
O=S(=O)(Nc1ccccn1)c1ccc2nc(-c3ccccc3)c(-c3ccccc3)nc2c1	57	99	102	82	45	> 100	101	96	> 100	> 100	-1	-34	-35	37	102	17	> 100	> 100	38	92	GI50 (A498): 1.67 µM; GI50 (HCT-116): 2.17 µM; growth at 0.1 µM (K562): 99%; growth at 1 µM (ACHN): 94%; growth at 1 µM (SN12C): 91%; GI50 (MOLT-4 [7]): 1.89 µM; CC50 (MOLT-4 [7]): > 100 µM; growth at 0.01 µM (SK-MEL-5): 95%; growth at 10 µM (SK-OV-3 [8]): 11%; growth at 1 µM (SF-539): 96%; growth at 0.01 µM (RPMI-8226 [9]): 108%; GI50 (RPMI-8226 [10]): 1.11 µM; CC50 (RPMI-8226 [10]): > 100 µM; TGI (SNB-19 [11]): > 100 µM; CC50 (SNB-19 [11]): > 100 µM; growth at 1 µM (Malme-3M): 115%
